From ChEMBL document CHEMBL1134232, “Phenylcyclohexene and phenylcyclohexadiene substituted compounds having retinoid antagonist activity” (Bioorg Med Chem Lett, 2001)

What was measured:
[1] = biological target: T1, Retinoic acid receptor alpha (Homo sapiens) (UniProt P10276); assay: Efficacy of TTNPB (10 nM) function at retinoic acid receptor alpha, antagonized at highest dose tested (10⁴ nM)
T1 sequence (whole entry): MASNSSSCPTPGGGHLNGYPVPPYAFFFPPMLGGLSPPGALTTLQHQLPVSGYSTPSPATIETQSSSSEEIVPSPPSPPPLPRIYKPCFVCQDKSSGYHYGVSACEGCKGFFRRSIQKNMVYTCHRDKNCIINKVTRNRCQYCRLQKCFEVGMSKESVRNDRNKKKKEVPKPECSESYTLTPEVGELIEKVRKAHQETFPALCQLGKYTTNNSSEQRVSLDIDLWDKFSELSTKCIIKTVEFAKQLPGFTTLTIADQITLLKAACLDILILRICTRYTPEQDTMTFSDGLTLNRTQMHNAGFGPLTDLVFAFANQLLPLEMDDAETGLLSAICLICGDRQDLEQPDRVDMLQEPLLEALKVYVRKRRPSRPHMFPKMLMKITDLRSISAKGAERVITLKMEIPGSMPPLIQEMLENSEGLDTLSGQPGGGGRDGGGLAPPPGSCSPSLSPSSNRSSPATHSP
How it was run: (§1)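 In the RAR transactivation assay with 10 nM TTNPB, efficacy is the percent of TTNPB transcriptional activity antagonized at the highest dose tested (10⁴ nM). Each receptor subtype is tested separately.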

[2] = biological target: T2, Retinoic acid receptor alpha (Homo sapiens, UniProt P10276); assay: Antagonist activity of TTNPB (10 nM) function at retinoic acid receptor alpha; type: functional
T2 sequence (P10276 whole entry): T1 sequence (whole entry)
How it was run: (§2)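 Transactivation assay run separately at RARα, RARβ and RARγ. Test compound is applied at varying concentrations against 10 nM TTNPB, held constant. Inhibition of TTNPB-driven transcriptional activation is measured, and IC50 is calculated as the half-maximal inhibition concentration.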

[3] = biological target: T3, Retinoic acid receptor gamma (Homo sapiens, UniProt P13631); assay: Antagonist activity of TTNPB (10 nM) function at retinoic acid receptor gamma; type: functional; how it was run: as §2
T3 sequence (P13631 whole entry): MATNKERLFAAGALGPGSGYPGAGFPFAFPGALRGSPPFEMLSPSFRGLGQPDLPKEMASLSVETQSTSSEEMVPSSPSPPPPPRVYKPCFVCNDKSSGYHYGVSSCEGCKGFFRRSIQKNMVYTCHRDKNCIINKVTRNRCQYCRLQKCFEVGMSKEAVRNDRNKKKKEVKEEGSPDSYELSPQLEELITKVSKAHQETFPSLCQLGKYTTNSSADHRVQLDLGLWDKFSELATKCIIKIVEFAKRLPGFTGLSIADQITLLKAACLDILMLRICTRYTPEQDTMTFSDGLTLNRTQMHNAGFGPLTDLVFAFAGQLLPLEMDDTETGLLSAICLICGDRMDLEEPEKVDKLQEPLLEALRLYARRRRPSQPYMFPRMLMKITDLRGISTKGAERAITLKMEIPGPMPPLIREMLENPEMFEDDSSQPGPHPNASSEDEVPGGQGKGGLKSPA

[4] = biological target: T4, Retinoic acid receptor beta (Homo sapiens) (UniProt P10826); assay: Efficacy of TTNPB (10 nM) function at retinoic acid receptor beta (10 uM); how it was run: as §1
T4 sequence (whole entry): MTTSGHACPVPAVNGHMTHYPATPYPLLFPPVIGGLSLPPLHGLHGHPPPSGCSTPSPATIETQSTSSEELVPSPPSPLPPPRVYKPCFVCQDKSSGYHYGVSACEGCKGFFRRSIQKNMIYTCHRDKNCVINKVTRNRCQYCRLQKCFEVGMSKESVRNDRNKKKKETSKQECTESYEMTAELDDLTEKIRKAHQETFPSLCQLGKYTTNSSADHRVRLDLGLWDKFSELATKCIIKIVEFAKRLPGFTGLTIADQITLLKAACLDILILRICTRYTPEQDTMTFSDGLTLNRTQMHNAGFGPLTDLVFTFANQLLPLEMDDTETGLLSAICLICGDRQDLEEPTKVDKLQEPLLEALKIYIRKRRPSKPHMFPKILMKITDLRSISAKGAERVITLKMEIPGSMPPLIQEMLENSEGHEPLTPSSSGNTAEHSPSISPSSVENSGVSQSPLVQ

[5] = biological target: T5, Retinoic acid receptor beta (Homo sapiens, UniProt P10826); assay: Antagonist activity of TTNPB (10 nM) function at retinoic acid receptor beta; type: functional; how it was run: as §2
T5 sequence (P10826 whole entry): T4 sequence (whole entry)

[6] = biological target: T6, Retinoic acid receptor gamma (Homo sapiens) (UniProt P13631); assay: Efficacy of TTNPB (10 nM) function at retinoic acid receptor gamma (10 uM); how it was run: as §1
T6 sequence (whole entry): T3 sequence (P13631 whole entry)

[7] = biological target: T2, Retinoic acid receptor alpha; assay: Binding affinity towards retinoic acid receptor alpha was determined using [3H]ATRA (5 nM) as radioligand
[8] = biological target: T3, Retinoic acid receptor gamma; assay: Binding affinity towards retinoic acid receptor gamma was determined using [3H]ATRA (5 nM) as radioligand
[9] = biological target: T5, Retinoic acid receptor beta; assay: Binding affinity towards retinoic acid receptor beta was determined using [3H]ATRA (5 nM) as radioligand
[10] = biological target: T5, Retinoic acid receptor beta; assay: Ability to inhibit TTNPB-induced transactivation at retinoic acid receptor beta
[11] = biological target: T2, Retinoic acid receptor alpha; assay: Ability to inhibit TTNPB-induced transactivation at retinoic acid receptor alpha
[12] = biological target: T3, Retinoic acid receptor gamma; assay: Ability to inhibit TTNPB-induced transactivation at retinoic acid receptor gamma

| Structure (SMILES) | Efficacy [1] [%] | IC50 [2] [nM] | IC50 [3] [nM] | Efficacy [4] [%] | IC50 [5] [nM] | Efficacy [6] [%] | Kd [7] [nM] | Kd [8] [nM] | Kd [9] [nM] | EC50 [10] [nM] | EC50 [11] [nM] | EC50 [12] [nM] |
| --- | --- | --- | --- | --- | --- | --- | --- | --- | --- | --- | --- | --- |
| Cc1ccc(C2=C(/C=C/C#Cc3ccc(C(=O)O)cc3)C(C)(C)CCC2)cc1 | 93 | 210 | 5 | 92 | 22 | 96 |  |  |  |  |  |  |
| CCc1ccc(C2=C(/C=C/C#Cc3ccc(C(=O)O)cc3)C(C)(C)CCC2)cc1 | 97 | 220 | 3 | 96 | 40 | 95 |  |  |  |  |  |  |
| CC1(C)CCCC(c2ccc(C(C)(C)C)cc2)=C1/C=C/C#Cc1ccc(C(=O)O)cc1 | 94 |  |  | 96 |  | 95 | 875 | 331 | 25 |  |  |  |
| CC1=C(/C=C/C#Cc2ccc(C(=O)O)cc2)C(C)(C)CCC1 |  |  |  |  |  |  | 135 | 190 | 20 | 7 | 435 |  |
| CC1(C)C=C(/C=C/C#Cc2ccc(C(=O)O)cc2)C(c2ccc(C(C)(C)C)cc2)=CC1 |  |  |  |  |  |  | > 1000 | > 1000 | 87 |  |  |  |

More lines, in order of falling Kd [7], values ahead:

| Efficacy [1] [%] | IC50 [2] [nM] | IC50 [3] [nM] | Efficacy [4] [%] | IC50 [5] [nM] | Efficacy [6] [%] | Kd [7] [nM] | Kd [8] [nM] | Kd [9] [nM] | EC50 [10] [nM] | EC50 [11] [nM] | EC50 [12] [nM] | Structure (SMILES) |
| --- | --- | --- | --- | --- | --- | --- | --- | --- | --- | --- | --- | --- |
| 96 |  |  | 94 |  | 97 | 252 | 31 | 53 |  |  |  | Cc1ccc(C2=CCC(C)(C)C=C2/C=C/C#Cc2ccc(C(=O)O)cc2)cc1 |
|  |  |  |  |  |  | 36 | 26 | 5 | 8 | 30 | 4 | CC1(C)CCC(C)(C)c2cc(C/C=C/c3ccc(C(=O)O)cc3)ccc21 |
| 91 | 31 | 3 | 97 | 20 | 98 | 17 |  |  |  |  |  | Cc1ccc(C2=CCC(C)(C)c3ccc(C#Cc4ccc(C(=O)O)cc4)cc32)cc1 |
